Experimental data reported in ChEMBL document CHEMBL1938254, “Semisynthetic neoboutomellerone derivatives as ubiquitin-proteasome pathway inhibitors” (Bioorg Med Chem, 2012).
Where “and” joins values, the source holds several entries; their conditions need not be identical. Identical values can stand only once.

Key:
Format in all cases: cell-based
[1] = Inhibition of chymotrypsin-like activity of 20S proteasome in human DLD1 cells transfected with 4Ub-Luc gene using Succinyl-Leu-Leu-Val-Tyr-AMC as substrate after 6 hrs by spectrofluorometric analysis; details: dld-1
In short: (§1)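 DLD-1 4Ub-Luc cells seeded at 10⁴ cells/well, exposed to compound or solvent for 6 h, then 30 min in reaction buffer (30 mM Tris–HCl pH 7.5, 1 mM ATP). Chymotrypsin-like and PGPH activities read with specific fluorogenic substrates.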

[2] = Inhibition of peptide-glutamyl-peptide-hydrolyzing activity of 20S proteasome in human DLD1 cells transfected with 4Ub-Luc gene using Z-Leu-Leu-Glu-AMC as substrate after 6 hrs by spectrofluorometric analysis; details: dld-1; in short: as §1
DLD-1 [3] = experiment: Inhibition of 20S proteasome in human DLD1 cells transfected with 4Ub-Luc gene assessed as bioluminescence induction factor at 1 uM after 8 hrs by luciferase reporter gene assay relative to epoxomicin
In short: (§2)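 Stably transfected DLD-1 cells expressing 4Ub-Luc reporter, cultured in MEM with 5% heat-inactivated serum. Seeded at 10⁴ cells/well and treated with compound or solvent for 8 h. Luciferase activity in lysates read by luminometer. Induction factor = signal of treated over untreated cells, normalised to epoxomicin at 10^-7 M run in parallel (set to 100). IF ≥10 counted active.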

DLD-1 [4] = experiment: Inhibition of 20S proteasome activity in human DLD1 cells transfected with 4Ub-Luc gene assessed as bioluminescence induction factor at 10 uM after 8 hrs by luciferase reporter gene assay relative to epoxomicin; in short: as §2
DLD-1 [5] = experiment: Inhibition of 20S proteasome in human DLD1 cells transfected with 4Ub-Luc gene assessed as bioluminescence induction factor at 5 uM after 8 hrs by luciferase reporter gene assay relative to epoxomicin; in short: as §2
DLD-1 [6] = experiment: Inhibition of 20S proteasome in human DLD1 cells transfected with 4Ub-Luc gene assessed as bioluminescence induction factor at 0.5 uM after 8 hrs by luciferase reporter gene assay relative to epoxomicin; in short: as §2

IC50 [1] [µM] | IC50 [2] [µM] | Structure (SMILES) | fold change (FC) (DLD-1 [3]) | fold change (FC) (DLD-1 [4]) | fold change (FC) (DLD-1 [5]) | fold change (FC) (DLD-1 [6])
48 | 60 | C=C(C(=O)[C@H](OC(C)=O)[C@@H](C)[C@H]1[C@@H](OC(C)=O)C[C@@]2(C)[C@@H]3[C@H]4O[C@H]4[C@H]4[C@H](C)C(=O)C=C[C@@]45C[C@@]35CC[C@]12C)[C@@H](C)CO | 2.8 | 15 | 72 | –
8.6 | 4.1 | C=C(C(=O)[C@H](OC(C)=O)[C@@H](C)[C@H]1[C@@H](OC(C)=O)C[C@@]2(C)[C@@H]3CC[C@H]4[C@H](C)/C(=N\NC(N)=O)C=C[C@@]45C[C@@]35CC[C@]12C)[C@@H](C)CO | 1.4 | 30 | 99 | –
– | – | C=C(C(=O)[C@H](O)[C@@H](C)[C@H]1[C@@H](OC(C)=O)C[C@@]2(C)[C@@H]3CC[C@H]4[C@H](C)C(=O)C=C[C@@]45C[C@@]35CC[C@]12C)[C@@H](C)COC(=O)CN(C)C [listing 1 of 3 here] | 22 and 17 | 6.8 and 4 | 35 and 34 | 1.3
> 1000 | > 1000 | C=C(C(=O)[C@H](O)[C@@H](C)[C@H]1[C@@H](OC(C)=O)C[C@@]2(C)[C@@H]3CC[C@H]4[C@H](C)C(=O)C=C[C@@]45C[C@@]35CC[C@]12C)[C@@H](C)COC(=O)CNC(=O)OC(C)(C)C | 4.8 | 16 | 47 | –
17 | 13 | C=C(C(=O)[C@H](OC(C)=O)[C@@H](C)[C@H]1[C@@H](OC(C)=O)C[C@@]2(C)[C@@H]3CC[C@H]4[C@H](C)C(=O)CC[C@@]45C[C@@]35CC[C@]12C)[C@@H](C)CO | 0.9 | 48 | 45 | –
> 1000 | > 1000 | C=C(C(=O)[C@H](OC(C)=O)[C@@H](C)[C@H]1[C@@H](OC(C)=O)C[C@@]2(C)[C@@H]3CC[C@H]4[C@H](C)C(=O)C=C[C@@]45C[C@@]35CC[C@]12C)[C@@H](C)COC(=O)CCl | 12 | 19 | 52 | –
– | – | C=C(C(=O)[C@H](OC(=O)CNC(=O)OC(C)(C)C)[C@@H](C)[C@H]1[C@@H](OC(C)=O)C[C@@]2(C)[C@@H]3CC[C@H]4[C@H](C)C(=O)C=C[C@@]45C[C@@]35CC[C@]12C)[C@@H](C)CO | 14 | 5 | 36 | 2
> 1000 | > 1000 | CC(=O)O[C@H]1C[C@@]2(C)[C@@H]3CC[C@H]4[C@H](C)C(=O)C=C[C@@]45C[C@@]35CC[C@]2(C)[C@H]1[C@H](C)[C@@H](OC(C)=O)C(=O)C=C(C)C | 1.1 | 44 | 34 | –
– | – | C=C(C(=O)[C@H](O)[C@@H](C)[C@H]1[C@@H](OC(C)=O)C[C@@]2(C)[C@@H]3CC[C@H]4[C@H](C)C(=O)C=C[C@@]45C[C@@]35CC[C@]12C)[C@@H](C)COC(=O)N1CCN(C)CC1 [listing 2 of 2 here] | 69 and 70 | 1.5 and 1.4 | 7.1 and 4.5 | 15.4 and 12
> 1000 | > 1000 | C=C(C(=O)[C@H](O)[C@@H](C)[C@H]1[C@@H](OC(C)=O)C[C@@]2(C)[C@@H]3C[C@@H](O)[C@H]4[C@H](C)C(=O)C=C[C@@]45C[C@@]35CC[C@]12C)[C@@H](C)CO | 1.1 | – | 35 | –
92 | > 1000 | C=C(C(=O)[C@H](OC(C)=O)[C@@H](C)[C@H]1[C@@H](OC(C)=O)C[C@@]2(C)[C@@H]3CC[C@H]4[C@H](C)C(=O)C=C[C@@]45C[C@@]35CC[C@]12C)[C@@H](C)COC(=O)CNC(=O)OC(C)(C)C | 14 | 10 | 43 | –
17 | 22 | C=C(C(=O)[C@H](O)[C@@H](C)[C@H]1[C@@H](OC(C)=O)C[C@@]2(C)[C@@H]3CC[C@H]4[C@H](C)C(=O)C=C[C@@]45C[C@@]35CC[C@]12C)[C@@H](C)COC(=O)CN(C)C [listing 2 of 3 here] | – | – | – | –
> 1000 | > 1000 | C=C(C(=O)[C@H](O)[C@@H](C)[C@H]1[C@@H](OC(C)=O)C[C@@]2(C)[C@@H]3CC[C@H]4[C@H](C)C(=O)C=C[C@@]45C[C@@]35CC[C@]12C)C(C)C | 2.4 | 20 | 65 | –
– | – | C=C(C(=O)[C@H](OC(C)=O)[C@@H](C)[C@H]1[C@@H](OC(C)=O)C[C@@]2(C)[C@@H]3CC[C@H]4[C@H](C)/C(=N/O)C=C[C@@]45C[C@@]35CC[C@]12C)[C@@H](C)CO | 1 | – | 103 | 1
11 | 12 | C=C(C(=O)[C@H](OC(C)=O)[C@@H](C)[C@H]1[C@@H](OC(C)=O)C[C@@]2(C)[C@@H]3CC[C@H]4[C@H](C)/C(=N\OC)C=C[C@@]45C[C@@]35CC[C@]12C)[C@@H](C)CO | 0.7 | 24 | 3.4 | –
> 1000 | > 1000 | C=C(C(=O)[C@H](OC(C)=O)[C@@H](C)[C@H]1[C@@H](OC(C)=O)C[C@@]2(C)[C@@H]3CC[C@H]4[C@H](C)C(=O)C=C[C@@]45C[C@@]35CC[C@]12C)C(C)C | 7.2 | 19 | 74 | –
19 | 23 | C=C(C(=O)[C@H](O)[C@@H](C)[C@H]1[C@@H](OC(C)=O)C[C@@]2(C)[C@@H]3CC[C@H]4[C@H](C)C(=O)C=C[C@@]45C[C@@]35CC[C@]12C)[C@@H](C)COC(=O)CN(C)C [listing 3 of 3 here] | – | – | – | –
– | – | C=C(C(=O)[C@H](O)[C@@H](C)[C@H]1[C@@H](OC(C)=O)C[C@@]2(C)[C@@H]3CC[C@H]4[C@H](C)C(=O)C=C[C@@]45C[C@@]35CC[C@]12C)[C@@H](C)COS(=O)(=O)O | 0.9 | 0.9 | 0.8 | –
– | – | C=C(C(=O)[C@H](OC(C)=O)[C@@H](C)[C@H]1[C@@H](OC(C)=O)C[C@@]2(C)[C@@H]3CC[C@H]4[C@H](C)C(=O)C(O)C(O)[C@@]45C[C@@]35CC[C@]12C)[C@@H](C)COCC(O)CO (some centres not stated) | 1.1 | 48 | 32 | –
> 1000 | > 1000 | CC(=O)O[C@H]1C[C@@]2(C)[C@@H]3CC[C@H]4[C@H](C)C(=O)C=C[C@@]45C[C@@]35CC[C@]2(C)[C@H]1[C@H](C)[C@@H](O)C(=O)C=C(C)C | 1.1 | 53 | 5.2 | –
– | – | C=C(C(=O)[C@H](OC(C)=O)[C@@H](C)[C@H]1[C@@H](OC(C)=O)C[C@@]2(C)[C@@H]3CC[C@H]4[C@H](C)C(=O)C=C[C@@]45C[C@@]35CC[C@]12C)[C@@H](C)COC(=O)CP(=O)(O)O | 1.1 | 1.4 | 1.1 | –
> 1000 | > 1000 | C=C(C(=O)[C@H](OC(C)=O)[C@@H](C)[C@H]1[C@@H](OC(C)=O)C[C@@]2(C)[C@@H]3C[C@@H](O)[C@H]4[C@H](C)C(=O)C=C[C@@]45C[C@@]35CC[C@]12C)[C@@H](C)CO | 5.1 | – | 31 | –
– | – | CONCC(C(=O)[C@H](OC(C)=O)[C@@H](C)[C@H]1[C@@H](OC(C)=O)C[C@@]2(C)[C@@H]3CC[C@H]4[C@H](C)C(=O)C=C[C@@]45C[C@@]35CC[C@]12C)[C@@H](C)CO (some centres not stated) | 1.1 | 4.9 | 1.2 | –
– | – | C=C(C(=O)[C@H](OC(C)=O)[C@@H](C)[C@H]1[C@@H](OC(C)=O)C[C@@]2(C)[C@@H]3CC[C@H]4[C@H](C)C(=O)C=C[C@@]45C[C@@]35CC[C@]12C)[C@H](C)CO | 1.1 | 88 | 51 | –
– | – | C=C(C(=O)[C@H](OC(C)=O)[C@@H](C)[C@H]1[C@@H](OC(C)=O)C[C@@]2(C)[C@@H]3CC[C@H]4[C@H](C)C(=O)C=C[C@@]45C[C@@]35CC[C@]12C)[C@@H](C)C(=O)O | 1 | 16 | 1.4 | –

Structure (SMILES) | IC50 [1] [µM] | IC50 [2] [µM] | fold change (FC) (DLD-1 [3]) | fold change (FC) (DLD-1 [4]) | fold change (FC) (DLD-1 [5]) | fold change (FC) (DLD-1 [6])
C=C(C(=O)[C@H](O)[C@@H](C)[C@H]1[C@@H](OC(C)=O)C[C@@]2(C)[C@@H]3CC[C@H]4[C@H](C)C(=O)C=C[C@@]45C[C@@]35CC[C@]12C)[C@@H](C)COC(=O)N1CCN(C)CC1 [listing 1 of 2 here] | 12 | 12 | – | – | – | –
C=C(C(=O)[C@H](OC(C)=O)[C@@H](C)[C@H]1[C@@H](OC(C)=O)C[C@@]2(C)[C@@H]3CC[C@H]4[C@H](C)C(=O)C=C[C@@]45C[C@@]35CC[C@]12C)[C@@H](C)COP(=O)(O)O | 92 | > 1000 | 0.9 and 1 | 46 and 51 | 3 and 4.4 | –
C=C(C(=O)[C@H](OC(C)=O)[C@@H](C)[C@H]1[C@@H](OC(C)=O)C[C@@]2(C)[C@@H]3CC[C@H]4[C@H](C)/C(=N/OCc5ccccc5)C=C[C@@]45C[C@@]35CC[C@]12C)[C@@H](C)CO | 10 | 11 | 0.8 | 5.6 | 12 | –
